According to paper PMC5689159 (Biochemistry and Biophysics Reports, 2016):

Key:
litchi lectin = experiment: tryptophan fluorescence quenching; format: binding, Litchi chinensis; details: free lectin; 150 mM NaCl, 10 mM CaCl2, pH 7.5, 298 K; n = 0.9
In short: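 Steady-state fluorescence emission spectra of dilute lectin solutions (10−4−10−6 M) recorded at 298 K in 1 cm path-length quartz cells on a fluorescence spectrophotometer. UV–vis absorption spectra were taken under the same conditions.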

[1] = molecular target: litchi lectin (Litchi chinensis seed lectin) (Litchi chinensis); experiment: native gel or EMSA

| Molecule | Ka/ (10^4) (M^-1) (litchi lectin) | stoichiometry N [1] |
| --- | --- | --- |
| OC[C@H]1O[C@H](O[C@H]2[C@H](O)[C@@H](O)C(O)O[C@@H]2CO)[C@H](O)[C@@H](O)[C@@H]1O (some centres unmarked) [maltose] | 4.9 (±0.2)×10^4 |  |
| litchi lectin (Litchi chinensis seed lectin) (natural protein) |  | 2 |
